Experimental data from ChEMBL document CHEMBL3407339, “A novel series of thiazolyl-pyrazoline derivatives: synthesis and evaluation of antifungal activity, cytotoxicity and genotoxicity” (Eur J Med Chem, 2015).
Converted amounts (≈) assume the structure as drawn.

test system: Salmonella typhimurium; experiment: Mutagenicity in Salmonella typhimurium TA98 at 2.5 mg/ml after 48 hrs by AMES MPF assay in presence of Sprague-Dawley rat liver microsomal S9 fraction relative to baseline; assay type: toxicity, organism-based; conditions: salmonella enterica subsp. enterica serovar typhimurium
Summary of the method: (§1)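 Ames MPF fluctuation test with TA98/TA100. Overnight cultures (37 °C, 14–16 h) mixed with exposure medium; ±Aroclor-1254-induced rat liver S9 (final 4.5% v/v). Compounds in DMSO, 0.156–5 mg/mL. 90 min exposure at 37 °C, then indicator medium; 48 wells per concentration, 48 h at 37 °C, in triplicate. Yellow wells counted; fold induction over baseline (mean + 1 SD of zero-dose control).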

| SMILES | fold change (FC) |
| --- | --- |
| Cc1ccc(C2=NN(c3nc(-c4ccc(C#N)cc4)cs3)C(c3ccc(F)cc3)C2)s1 (stereo not drawn) | 0.89 |

test system: Salmonella typhimurium; experiment: Mutagenicity in Salmonella typhimurium TA100 at 0.156 mg/ml after 48 hrs by AMES MPF assay in absence of Sprague-Dawley rat liver microsomal S9 fraction relative to baseline; assay type: toxicity, organism-based; conditions: salmonella enterica subsp. enterica serovar typhimurium; summary of the method: as §1

| SMILES | fold change (FC) |
| --- | --- |
| Cc1ccc(C2=NN(c3nc(-c4ccc(C#N)cc4)cs3)C(c3ccc(F)cc3)C2)s1 (stereo not drawn) | 0.8 |

test system: Aspergillus flavus; experiment: Antifungal activity against Aspergillus flavus NRRL 980 after 72 hrs by broth microdilution assay; assay type: functional; conditions: NRRL 980, 72 h
Summary of the method: (§2)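 Compounds dissolved in DMSO, diluted in sterile distilled water from 4 to 0.0039 mg/mL. Molds grown on PDA at 25 °C for 5 days, suspended in double-strength PDB at 10⁵ spores/mL. Incubated at 25 °C for 72 h; mycelial growth read under stereo microscope. MIC = lowest concentration inhibiting visible growth. Ketoconazole reference.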

| SMILES | MIC [µg/mL] |
| --- | --- |
| Cc1ccc(C2=NN(c3nc(-c4ccc(C#N)cc4)cs3)C(c3ccc(F)cc3)C2)s1 (stereo not drawn) | 125 (≈ 281 µM) |

test system: Candida albicans; experiment: Antifungal activity against Candida albicans ATCC 90028 after 48 hrs by broth microdilution assay; assay type: functional; conditions: ATCC 90028, 48 h
Summary of the method: (§3)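 Broth microdilution of DMSO stocks serially diluted in sterile water (4 to 0.0039 mg/mL). Yeasts grown on SDA at 37 °C for 24 h, suspended in double-strength PDB at 10⁵ spores/mL. Incubated at 37 °C for 48 h, then sprayed with 0.5% aqueous TTC. MIC = lowest concentration inhibiting visible growth. Ketoconazole reference.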

| SMILES | MIC [µg/mL] |
| --- | --- |
| Cc1ccc(C2=NN(c3nc(-c4ccc(C#N)cc4)cs3)C(c3ccc(F)cc3)C2)s1 (stereo not drawn) | 250 (≈ 562 µM) |

test system: Fusarium solani; experiment: Antifungal activity against Fusarium solani NRRL 13414 after 72 hrs by broth microdilution assay; assay type: functional; conditions: NRRL 13414, 72 h; summary of the method: as §2

| SMILES | MIC [µg/mL] |
| --- | --- |
| Cc1ccc(C2=NN(c3nc(-c4ccc(C#N)cc4)cs3)C(c3ccc(F)cc3)C2)s1 (stereo not drawn) | 250 (≈ 562 µM) |

test system: Salmonella typhimurium; experiment: Mutagenicity in Salmonella typhimurium TA98 at 2.5 mg/ml after 48 hrs by AMES MPF assay in absence of Sprague-Dawley rat liver microsomal S9 fraction relative to baseline; assay type: toxicity, organism-based; conditions: salmonella enterica subsp. enterica serovar typhimurium; summary of the method: as §1

| SMILES | fold change (FC) |
| --- | --- |
| Cc1ccc(C2=NN(c3nc(-c4ccc(C#N)cc4)cs3)C(c3ccc(F)cc3)C2)s1 (stereo not drawn) | 1.56 |

test system: Salmonella typhimurium; experiment: Mutagenicity in Salmonella typhimurium TA100 at 0.625 mg/ml after 48 hrs by AMES MPF assay in absence of Sprague-Dawley rat liver microsomal S9 fraction relative to baseline; assay type: toxicity, organism-based; conditions: salmonella enterica subsp. enterica serovar typhimurium; summary of the method: as §1

| SMILES | fold change (FC) |
| --- | --- |
| Cc1ccc(C2=NN(c3nc(-c4ccc(C#N)cc4)cs3)C(c3ccc(F)cc3)C2)s1 (stereo not drawn) | 0.74 |

test system: Aspergillus niger; experiment: Antifungal activity against Aspergillus niger ATCC 1094 after 72 hrs by broth microdilution assay; assay type: functional; conditions: ATCC 1094, 72 h; summary of the method: as §2

| SMILES | MIC [µg/mL] |
| --- | --- |
| Cc1ccc(C2=NN(c3nc(-c4ccc(C#N)cc4)cs3)C(c3ccc(F)cc3)C2)s1 (stereo not drawn) | 250 (≈ 562 µM) |

test system: Salmonella typhimurium; experiment: Mutagenicity in Salmonella typhimurium TA98 at 1.25 mg/ml after 48 hrs by AMES MPF assay in presence of Sprague-Dawley rat liver microsomal S9 fraction relative to baseline; assay type: toxicity, organism-based; conditions: salmonella enterica subsp. enterica serovar typhimurium; summary of the method: as §1

| SMILES | fold change (FC) |
| --- | --- |
| Cc1ccc(C2=NN(c3nc(-c4ccc(C#N)cc4)cs3)C(c3ccc(F)cc3)C2)s1 (stereo not drawn) | 0.44 |

test system: not listed separately; experiment: Cytotoxicity against mouse NIH/3T3 cells after 24 hrs by XTT assay; assay type: cell-based; conditions: NIH3T3, 24 h
Summary of the method: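 A549 cells in RPMI and NIH/3T3 cells in DMEM, each with fetal calf serum, antibiotics and 7.5% NaHCO₃, at 37 °C, 5% CO₂. Seeded at 20,000 cells/well, 24 h, then compounds added in medium at 500–3.9 doses (final DMSO <0.1%) for 24 h. XTT read after 3 h at 480 nm (ref 680 nm). IC₅₀ by non-linear regression; triplicates; cisplatin control.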

| SMILES | IC50 [µg/mL] |
| --- | --- |
| Cc1ccc(C2=NN(c3nc(-c4ccc(C#N)cc4)cs3)C(c3ccc(F)cc3)C2)s1 (stereo not drawn) | 250 (≈ 562 µM) |

test system: Salmonella typhimurium; experiment: Mutagenicity in Salmonella typhimurium TA98 at 0.156 mg/ml after 48 hrs by AMES MPF assay in presence of Sprague-Dawley rat liver microsomal S9 fraction relative to baseline; assay type: toxicity, organism-based; conditions: salmonella enterica subsp. enterica serovar typhimurium; summary of the method: as §1

| SMILES | fold change (FC) |
| --- | --- |
| Cc1ccc(C2=NN(c3nc(-c4ccc(C#N)cc4)cs3)C(c3ccc(F)cc3)C2)s1 (stereo not drawn) | 0.27 |

test system: Nakaseomyces glabratus; experiment: Antifungal activity against Candida glabrata clinical isolate after 48 hrs by broth microdilution assay; assay type: functional; conditions: not given; summary of the method: as §3

| SMILES | MIC [µg/mL] |
| --- | --- |
| Cc1ccc(C2=NN(c3nc(-c4ccc(C#N)cc4)cs3)C(c3ccc(F)cc3)C2)s1 (stereo not drawn) | 125 (≈ 281 µM) |

test system: Salmonella typhimurium; experiment: Mutagenicity in Salmonella typhimurium TA100 at 0.3125 mg/ml after 48 hrs by AMES MPF assay in presence of Sprague-Dawley rat liver microsomal S9 fraction relative to baseline; assay type: toxicity, organism-based; conditions: salmonella enterica subsp. enterica serovar typhimurium; summary of the method: as §1

| SMILES | fold change (FC) |
| --- | --- |
| Cc1ccc(C2=NN(c3nc(-c4ccc(C#N)cc4)cs3)C(c3ccc(F)cc3)C2)s1 (stereo not drawn) | 0.94 |

test system: Pichia kudriavzevii; experiment: Antifungal activity against Candida krusei NRLL Y 7179 after 48 hrs by broth microdilution assay; assay type: functional; conditions: NRLL Y 7179, 48 h; summary of the method: as §3

| SMILES | MIC [µg/mL] |
| --- | --- |
| Cc1ccc(C2=NN(c3nc(-c4ccc(C#N)cc4)cs3)C(c3ccc(F)cc3)C2)s1 (stereo not drawn) | 250 (≈ 562 µM) |

test system: Candida tropicalis; experiment: Antifungal activity against Candida tropicalis NRLL Y 12968 after 48 hrs by broth microdilution assay; assay type: functional; conditions: NRLL Y 12968, 48 h; summary of the method: as §3

| SMILES | MIC [µg/mL] |
| --- | --- |
| Cc1ccc(C2=NN(c3nc(-c4ccc(C#N)cc4)cs3)C(c3ccc(F)cc3)C2)s1 (stereo not drawn) | 250 (≈ 562 µM) |

test system: Salmonella typhimurium; experiment: Mutagenicity in Salmonella typhimurium TA98 at 1.25 mg/ml after 48 hrs by AMES MPF assay in absence of Sprague-Dawley rat liver microsomal S9 fraction relative to baseline; assay type: toxicity, organism-based; conditions: salmonella enterica subsp. enterica serovar typhimurium; summary of the method: as §1

| SMILES | fold change (FC) |
| --- | --- |
| Cc1ccc(C2=NN(c3nc(-c4ccc(C#N)cc4)cs3)C(c3ccc(F)cc3)C2)s1 (stereo not drawn) | 1.11 |

test system: Salmonella typhimurium; experiment: Mutagenicity in Salmonella typhimurium TA98 at 5 mg/ml after 48 hrs by AMES MPF assay in absence of Sprague-Dawley rat liver microsomal S9 fraction relative to baseline; assay type: toxicity, organism-based; conditions: salmonella enterica subsp. enterica serovar typhimurium; summary of the method: as §1

| SMILES | fold change (FC) |
| --- | --- |
| Cc1ccc(C2=NN(c3nc(-c4ccc(C#N)cc4)cs3)C(c3ccc(F)cc3)C2)s1 (stereo not drawn) | 1.33 |

test system: Salmonella typhimurium; experiment: Mutagenicity in Salmonella typhimurium TA100 at 0.156 mg/ml after 48 hrs by AMES MPF assay in presence of Sprague-Dawley rat liver microsomal S9 fraction relative to baseline; assay type: toxicity, organism-based; conditions: salmonella enterica subsp. enterica serovar typhimurium; summary of the method: as §1

| SMILES | fold change (FC) |
| --- | --- |
| Cc1ccc(C2=NN(c3nc(-c4ccc(C#N)cc4)cs3)C(c3ccc(F)cc3)C2)s1 (stereo not drawn) | 1.01 |
